Autophagy HCS: modulators of autophagy | MEF GFP-LC3 puncta imaging; test concentration mostly 10 µM | calls only at 10 µM (by protocol) | actives 0.98% (n = 190,000);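 active = percentage of spot-positive cells more than 3 SD above its plate mean, without a fluorescence outlier flag or 80% toxicity; inconclusive = no clear call, values can overlap the other calls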;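 also: spot-positive cell cutoff set from DMSO-treated cells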
MT stabilizer: microtubule stabilizers in HeLa cells | HeLa tubulin immunostaining HCS, 24 h; share of cells brighter than vehicle mean+2SD | % tubulin-high responders, % at 10 µM | actives 0.83% (n = 200,000);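 active = plate Z-score above 3 for both tubulin-high and condensed-nucleus cell shares, with cell loss under 80%, at 10 µM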;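 also: anti alpha tubulin signal scored within the nucleus-defined area of each cell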
Insulin prom up: MIN6 insulin promoter up-regulation; MIN6 insulin promoter-GFP reporter, high-content imaging; stronger effect = higher value; z-score at 5 µM; actives 0.3% (n = 190,000); AID 1625;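 active = z-score above 3 at 5 µM with at least 500 cells counted in the well; inconclusive = wells under 500 cells, flagged as cytotoxic or low count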
bCat nuc transl: beta-catenin nuclear translocation modulation; HeLa beta-catenin nuclear translocation, immunofluorescence imaging; nuclear translocation activity, % at 5 µM; actives 0.3% (n = 190,000);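 active = nuclear translocation activity above 50% at 5 µM, with a well cell count of 50 or more; inconclusive = wells under 50 cells across six images, flagged as toxic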;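 also: per-cell ratio of nuclear to cytoplasmic median beta-catenin stain intensity; plate controls were DMSO negative control for no effect and GSK-3 inhibitor IX positive control for full effect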
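Read-out: Nuclear/cytoplasmic beta-catenin signal ratio, % activation | Assay system: Human HeLa cell line | Times: 24 h compound exposure at 37°C, 5% CO2 | Signal: Fluorescence imaging of beta-catenin antibody stain plus DAPI | Dosing: 5 µM primary, 0.02–20 µM confirmation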
* hit, by the source's call; i = inactive; ? = inconclusive; / = not tested or not shown; + = active, no number. Rows were chosen to be rich in hits. Some 1.9% of all compounds tested hit in one or more screens of this group.

SMILES | Autophagy HCS | MT stabilizer | Insulin prom up | bCat nuc transl
O=C1CC(c2ccc(O)cc2)Oc2cc(O)cc(O)c21 (stereo not drawn) | i | 4 | / | 0
COCCNC(=O)/C(C#N)=C/c1cc(Br)c(O)c(OC)c1 | i | 5 | -0.07 | -1
CCc1ccc(/C=N/NC(=O)c2c[nH]c3ccccc23)s1 | i | 2 | -0.23 | -3
Cc1cc(C)c(NC2=NS(=O)(=O)c3ccccc32)c(C)c1 | i | 1 | / | -4
CCOC(=O)C1CCCN(Cc2nc(Cc3ccccc3Cl)no2)C1 (stereo not drawn) | i | 2 | 0.61 | 0
Cc1c(NC(=O)c2cc(C3CC3)on2)c(=O)n(-c2ccccc2)n1C | + | 6 | -0.28 | /
O=C(CCl)Nc1cc(SCC(O)CO)cc([N+](=O)[O-])c1 (stereo not drawn) | + | 93 | ? | 11
CN(C)CCN1CC(O)=C(c2nc3ccccc3s2)C1=N | / | / | -0.2 | 1
COc1cccc(-c2cc(C(=O)Nc3cccnc3)no2)c1 | i | 9 | -0.18 | 111*
COc1cc(N2C(=O)c3ccccc3C2=O)c(Cl)cc1C(=O)OCC(=O)N(C)C | i | 3 | 0.82 | 1
Cc1cc(Cn2ccnc2)c(C)cc1Cn1ccnc1 | i | 43* | -0.16 | -1
Cc1c(C(=O)NCC2COc3ccccc3O2)oc2ccc(S(=O)(=O)N3CCOCC3)cc12 (stereo not drawn) | i | 3 | -1.6 | -1
CCN(CC)S(=O)(=O)c1cccc(C(=O)OCc2cc(=O)n3nc(C)sc3n2)c1 | i | 3 | 0.22 | -5
O=C(Cc1ccc(-c2ccccc2)cc1)NCc1ccccc1 | i | 6 | -1.1 | 55*
Oc1ccc(C(=S)N2CCN(c3cccc(Cl)c3)CC2)cc1 | i | 7 | -0.42 | -1
CC1CC2(C)Oc3ccccc3CC2C(C)C1CNCCCN(C)C (stereo not drawn) | i | 3 | ? | 57*
O=C(N=Nc1c(O)[nH]c2ccc(Br)cc12)c1ccccc1-n1cccc1 | i | 10 | -1.4 | 154*
COc1cccc(N2CC(O)=C(c3nc4ccccc4c(=O)[nH]3)C2=N)c1 | + | 26* | 0.42 | 109*
Cc1ccc(C(C(=O)NCc2ccccc2)N(Cc2cccs2)C(=O)c2ccc3c(c2)OCCO3)cc1 (stereo not drawn) | + | 8 | -1.2 | -2
CCc1nnc(NC(=O)CSc2nnc(-c3ccccc3O)n2-c2ccc(C)cc2)s1 | i | 38* | 1 | -1
C=CCN(c1cccc(C(F)(F)F)c1)S(=O)(=O)c1cccc(C(=O)OCC(=O)NCCC)c1 | i | 4 | 0.69 | 1
Cc1ccc(C)c(N(CC(=O)N/N=C/c2ccc(-c3ccc([N+](=O)[O-])cc3)o2)S(=O)(=O)c2ccccc2)c1 | + | 2 | -1 | 2
COc1cc2c3nnc(-c4ccc(F)cc4)c-3cn(Cc3ccccc3F)c2cc1OC | + | 3 | 6.3* | 0
CCOC(=O)c1ccc(NC(=S)N(CCCN2CCCC(C)C2)Cc2ccco2)cc1 (stereo not drawn) | i | 2 | -0.21 | 0
COc1ccc(Nc2nnc(SCc3cn4c(C)cccc4n3)s2)cc1 | i | 19* | / | 10
SMILES | Autophagy HCS | MT stabilizer | Insulin prom up | bCat nuc transl
COc1cc2[nH]c3c(N4CCN(c5ccccn5)CC4)ncnc3c2cc1OC | + | 7 | -1.4 | -6
CN1CC=C2C(C#N)=C(N)C(C#N)(C#N)C(c3cccc(Cl)c3Cl)C2C1 (stereo not drawn) | + | 3 | / | 1
O=C(NCC1CCCO1)C(=O)c1c[nH]c2ccccc12 (stereo not drawn) | i | 3 | 0.75 | 0
CCN(CCn1cccn1)Cc1c(C(=O)N2CCCCCCC2)nc2ccc(Cl)cn12 | i | 1 | 0.44 | 2
O=C(Cn1c(O)c(/C=C2\C=Nc3ccccc32)sc1=O)Nc1ccc2c(c1)OCO2 | + | 2 | 0.32 | 0
Cc1cc(C)c(C(=O)Nc2ccccc2)c(CC(C)(C)C(=O)O)c1 | / | / | 0.65 | -5
Cc1ccc(-c2nc(-c3ccccn3)sc2CC(=O)O)cc1 | / | / | 0.09 | -1
Cc1sc(N/N=C/C=C/c2ccccc2)nc1-c1ccccc1 | i | 2 | -1.5 | 0
CCOc1cc(C(=O)Nc2cnccn2)cc(OCC)c1OCC | i | 38* | / | 4
Cc1cc(C)c2oc(-c3ccc(Cl)c(NC(=O)c4ccc(C#N)cc4F)c3)nc2c1 | + | 4 | 0.23 | 0
O=C(O)c1ccccc1C(=O)NCC(O)COc1ccc(Cl)cc1 (stereo not drawn) | / | / | 1.4 | -1
COc1cc2c(cc1OC)N1C(=O)CC(OCC(=O)O)C3C4CC5(CCN5C(=O)C4=O)C2C31 (stereo not drawn) | i | 1 | 1.2 | -1
CCCc1cc(C(=O)N/N=C/c2ccc(CC)s2)c2ccccc2n1 | i | 34* | / | /
Cc1cccc(C(=O)Nc2ccc(O)c3c(=O)cc(-c4ccccc4Cl)oc23)c1 | + | 4 | -0.31 | /
Cc1ccc2nc(NC(=O)CCNS(=O)(=O)c3ccc(Br)s3)sc2c1 | + | 6 | -0.86 | -3
CC1CC(C)CN(Cc2nc(N)nc(Nc3ccccc3)n2)C1 (stereo not drawn) | i | 2 | -1.1 | 2
COc1cc(SC)ccc1C(=O)Nc1nccs1 | i | 4 | 0.51 | 0
O=C(Nc1ccc(Br)cn1)c1cccc2c1-c1ccccc1C2=O | i | 36* | / | 1
Cc1c(NC(=S)NC(=O)C2CCCCC2)c(=O)n(-c2ccccc2)n1C | i | 3 | / | 2
O=C(CNC(c1ccccc1)c1ccccc1)Nc1ccccc1-c1ccccc1 | i | 2 | -0.36 | -2
CCc1ccc(-c2nc(C(N)=O)c3[nH]c(=O)n(-c4ccccc4OC)c3n2)cc1 | i | 17* | -0.06 | -1
O=C(O)c1ccc(COc2ccc3c4c(c(=O)oc3c2)CCC4)o1 | i | 5 | 1.7 | -2
CCN(CC)c1ccc(NC(=O)c2ccccc2F)cc1 | i | 52* | -0.67 | /
O=C(NC(=S)NCCN1CCOCC1)c1ccc(Cl)cc1Cl | i | 4 | -1.4 | 2
COc1ccc(CNC[C@@H](CCCCN(C)Cc2ccc(OC)cc2)N2C[C@H](c3ccccc3)N(CCc3ccc(Cl)c(Cl)c3)C(=O)C2=O)cc1 | + | 40 | ? | ?
CCCC(=O)Nc1cc(C(=O)O)ccc1Sc1ccccc1 | i | 1 | 0.59 | -1
COc1ccccc1/C=N/NC(=O)CSc1cc(C)nc2ccccc12 | i | 27* | -1.6 | 35
CCC(NC(=O)c1cccc(Cn2cc([N+](=O)[O-])cn2)c1)c1ccc(C(C)C)cc1 (stereo not drawn) | i | 1 | -0.2 | -6
O=[N+]([O-])c1ccc(N/N=C\c2cccnc2)nc1 | i | 2 | 0.72 | -1
COc1cc2c(cc1OC)C(c1cccs1)N(C(=O)c1cccnc1)CC2 (stereo not drawn) | i | 17* | 1 | 53*

High-throughput results from PubChem.
